Assays:
[1] = Partition coefficient (logP) (HPLC); assay type: physicochemical; settings: octanol/water
[2] = target: Human immunodeficiency virus type 1 protease (Human immunodeficiency virus 1, UniProt Q72874); assay: Affinity against HIV protease
[3] = target: Human immunodeficiency virus type 1 protease (Human immunodeficiency virus 1) (UniProt Q72874)
[4] = Maximum concentration in dog plasma; assay type: ADME, organism-based, Canis lupus familiaris
How it was run: (§1)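 Female Beagle dogs received either 10.0 mg/kg orally (three dogs; 10.0 mg/mL, 1.0 mL/kg) or 5.0 mg/kg intravenously (same formulation, 0.5 mL/kg). Vehicle was PEG400/water/EtOH (60/30/10). Plasma concentrations were assayed by a method validated over 0.10–50.0 μg/mL.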

[5] = Apparent volume of distribution of compound in dog plasma; assay type: ADME, organism-based, Canis lupus familiaris; settings: read-out: Vss
How it was run: (§2)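 Female Beagle dogs given a 5.0 mg/kg intravenous dose. Formulation was 10.0 mg/mL in PEG400/water/EtOH (60/30/10), dosed at 0.5 mL/kg. Compound levels were measured in plasma by a method validated over 0.10–50.0 μg/mL.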

[6] = Half life determined by administering intravenously in dog; assay type: ADME, organism-based, Canis lupus familiaris; settings: in vivo, iv; how it was run: as §2
[7] = organism: Canis lupus familiaris; assay: Clearance of compound in dog plasma
[8] = Maximum concentration (10 mg/kg, orally) in plasma of dogs; assay type: ADME, organism-based, Canis lupus familiaris; design: dose 10 mg/kg, route oral; settings: dog, po
How it was run: (§3)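 Three female Beagle dogs were dosed orally at 10.0 mg/kg. The compound was given at 10.0 mg/mL in PEG400/water/EtOH (60/30/10) at 1.0 mL/kg. Plasma drug was quantified by a method validated in dog plasma over 0.10–50.0 μg/mL.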

[9] = Oral bioavailability in dog (dose 10 mg/kg); assay type: ADME, organism-based, Canis lupus familiaris; settings: in vivo; how it was run: as §1
[10] = Half life (10 mg/kg, orally) […] in dog plasma; assay type: ADME, organism-based, Canis lupus familiaris; how it was run: as §3
[11] = Clearance (5 mg/kg, intravenously) in dog plasma; settings: iv
[12] = Apparent volume of distribution of compound (5 mg/kg, intravenously) in dogs; settings: dog, in vivo, iv, read-out: Vss
[13] = Half life (5 mg/kg, intravenously) determined by administering intravenously in dogs; settings: dog, in vivo, iv
[14] = Maximum concentration (5 mg/kg, intravenously) in plasma of dogs; assay type: ADME, organism-based, Canis lupus familiaris; design: dose 5 mg/kg, route intravenous; settings: dog, iv; how it was run: as §2
[15] = Half life (5 mg/kg, intravenously) determined by administering intravenously in dogs; assay type: ADME, organism-based, Canis lupus familiaris; settings: dog, in vivo, iv; how it was run: as §2
[16] = Clearance of compound in dog plasma; assay type: ADME, organism-based, Canis lupus familiaris; how it was run: as §2
[17] = Half life determined by administering intravenously in dog plasma; assay type: ADME, organism-based, Canis lupus familiaris; settings: iv; how it was run: as §2
[18] = Clearance of compound (5 mg/kg, intravenously), in dog plasma; assay type: ADME, organism-based, Canis lupus familiaris; settings: iv; how it was run: as §2
[19] = Maximum concentration (10 mg/kg, perorally) in plasma of dogs; assay type: ADME, organism-based, Canis lupus familiaris; design: dose 10 mg/kg, route oral; settings: dog, po; how it was run: as §3
[20] = Apparent volume of distribution of compound (5 mg/kg, intravenously) in dogs; assay type: ADME, organism-based, Canis lupus familiaris; settings: dog, in vivo, iv, read-out: Vss; how it was run: as §2
[21] = Half life (10 mg/kg, perorally) […] in dogs; assay type: ADME, organism-based, Canis lupus familiaris; settings: dog, in vivo; how it was run: as §3

SMILES | logP [1] | Ki [2] [nM] | IC90 [3] [nM] | other results
COc1cccc(CN2C(=O)N(Cc3cccc(C(=O)Nc4ccccn4)c3)[C@H](Cc3ccccc3)[C@H](O)[C@@H](O)[C@H]2Cc2ccccc2)c1 | 5.06 | 0.047 | 30 | 
Cc1ccc(NC(=O)c2cccc(CN3C(=O)N(Cc4cccc(C(=O)Nc5ccc(C)cn5)c4)[C@H](Cc4ccccc4)[C@H](O)[C@@H](O)[C@H]3Cc3ccccc3)c2)nc1 |  |  | 3.1 | Cmax [4]: 100 ng/mL; Vd [5]: 4.5 L/kg; half-life [6]: 1 h; clearance [7]: 66.7 mL/min/kg
COc1cccc(CN2C(=O)N(Cc3cccc(C(=O)Nc4ccc(C)cn4)c3)[C@H](Cc3ccccc3)[C@H](O)[C@@H](O)[C@H]2Cc2ccccc2)c1 | 5.51 | 0.069 | 41.6 | 
Nc1cccc(CN2C(=O)N(Cc3cccc(N)c3)[C@H](Cc3ccccc3)[C@H](O)[C@@H](O)[C@H]2Cc2ccccc2)c1 [MOZENAVIR] | 3.17 | 0.31 |  | Cmax [8]: 6000 ng/mL; bioavailability [9]: 79.2%; half-life [10]: 2.5 h; clearance [11]: 3.33 mL/min/kg; Vd [12]: 1.3 L/kg; half-life [13]: 3.6 h
COc1cc(CN2C(=O)N(Cc3cccc(C(=O)Nc4cnccn4)c3)[C@H](Cc3ccccc3)[C@H](O)[C@@H](O)[C@H]2Cc2ccccc2)cc(OC)c1 | 4.84 | 2.51 | 743 | 
COc1cccc(CN2C(=O)N(Cc3cccc(C(=O)Nc4cccc(C)n4)c3)[C@H](Cc3ccccc3)[C@H](O)[C@@H](O)[C@H]2Cc2ccccc2)c1 | 5.54 | 0.053 | 42.7 | 
Nc1cccc(CN2C(=O)N(Cc3cccc(C(=O)Nc4nc5ccccc5[nH]4)c3)[C@H](Cc3ccccc3)[C@H](O)[C@@H](O)[C@H]2Cc2ccccc2)c1 | 4.95 | 0.023 | 13.2 | Cmax [14]: 5500 ng/mL; bioavailability [9]: 109%; half-life [15]: 1.5 h
N#CCNC(=O)c1cccc(CN2C(=O)N(Cc3cccc(C(=O)NCC(=O)O)c3)[C@H](Cc3ccccc3)[C@H](O)[C@@H](O)[C@H]2Cc2ccccc2)c1 | 2.44 | 0.024 | 741 | 
CC(C)(C)NC(=O)[C@@H]1CN(Cc2cccnc2)CCN1C[C@@H](O)C[C@@H](Cc1ccccc1)C(=O)N[C@H]1c2ccccc2C[C@H]1O |  |  | 50 | 
Cc1ccc(NC(=O)c2cccc(CN3C(=O)N(Cc4cccc(N)c4)[C@H](Cc4ccccc4)[C@H](O)[C@@H](O)[C@H]3Cc3ccccc3)c2)nc1 | 4.47 | 0.075 | 16.5 | 
O=C(Nc1ccccn1)c1cccc(CN2C(=O)N(Cc3cccc(C(=O)Nc4ccccn4)c3)[C@H](Cc3ccccc3)[C@H](O)[C@@H](O)[C@H]2Cc2ccccc2)c1 |  |  | 2.8 | clearance [16]: 70 mL/min/kg; Cmax [4]: < 200 ng/mL; Vd [5]: 10.3 L/kg; half-life [17]: 1.1 h
COc1cc(CN2C(=O)N(Cc3cccc(C(=O)Nc4cccc(C)n4)c3)[C@H](Cc3ccccc3)[C@H](O)[C@@H](O)[C@H]2Cc2ccccc2)cc(OC)c1 | 5.69 | 0.7 | 282 | 
CC(C)(C)NC(=O)[C@@H]1C[C@@H]2CCCC[C@@H]2CN1C[C@@H](O)[C@H](Cc1ccccc1)NC(=O)[C@H](CC(N)=O)NC(=O)c1ccc2ccccc2n1 |  |  | 10.4 | 
COc1cc(CN2C(=O)N(Cc3cccc(C(=O)Nc4ccc(C)cn4)c3)[C@H](Cc3ccccc3)[C@H](O)[C@@H](O)[C@H]2Cc2ccccc2)cc(OC)c1 | 5.59 | 1.9 | 282 | 
CC(C)CN(C[C@@H](O)[C@H](Cc1ccccc1)NC(=O)O[C@H]1CCOC1)S(=O)(=O)c1ccc(N)cc1 |  |  | 46 | 
O=C(Nc1cnccn1)c1cccc(CN2C(=O)N(Cc3cccc(C(=O)Nc4cnccn4)c3)[C@H](Cc3ccccc3)[C@H](O)[C@@H](O)[C@H]2Cc2ccccc2)c1 |  |  | 3.5 | clearance [16]: 46.7 mL/min/kg; Cmax [4]: 400 ng/mL; Vd [5]: 3 L/kg; half-life [17]: 0.8 h
Nc1cccc(CN2C(=O)N(Cc3cccc(C(=O)Nc4ncc[nH]4)c3)[C@H](Cc3ccccc3)[C@H](O)[C@@H](O)[C@H]2Cc2ccccc2)c1 | 3.39 | 0.012 | 26.2 | clearance [18]: 8.33 mL/min/kg; Cmax [19]: 900 ng/mL; bioavailability [9]: 68%; Vd [20]: 4 L/kg; half-life [21]: 10.3 h; half-life [15]: 5.6 h
CC(C)c1nc(CN(C)C(=O)N[C@H](C(=O)N[C@@H](Cc2ccccc2)C[C@H](O)[C@H](Cc2ccccc2)NC(=O)OCc2cncs2)C(C)C)cs1 |  |  | 76 | 
Nc1cccc(CN2C(=O)N(Cc3cccc(C(=O)Nc4cnccn4)c3)[C@H](Cc3ccccc3)[C@H](O)[C@@H](O)[C@H]2Cc2ccccc2)c1 | 3.77 | 0.016 | 20.2 | 
COc1cccc(CN2C(=O)N(Cc3cccc(C(=O)Nc4cnccn4)c3)[C@H](Cc3ccccc3)[C@H](O)[C@@H](O)[C@H]2Cc2ccccc2)c1 | 4.75 | 0.038 | 91.2 | 
CC(C)(C)NC(=O)c1cccc(CN2C(=O)N(Cc3cccc(N)c3)[C@H](Cc3ccccc3)[C@H](O)[C@@H](O)[C@H]2Cc2ccccc2)c1 | 5.28 | 0.41 | 114 | 
O=C(Nc1ccccn1)c1cccc(CN2C(=O)N(Cc3cccc([N+](=O)[O-])c3)[C@H](Cc3ccccc3)[C@H](O)[C@@H](O)[C@H]2Cc2ccccc2)c1 | 5.05 | 0.096 | 97.5 | 
O=C1N(Cc2ccc(CO)cc2)[C@H](Cc2ccccc2)[C@H](O)[C@@H](O)[C@@H](Cc2ccccc2)N1Cc1ccc(CO)cc1 [DMP-323] | 3.56 |  | 115 | 
COc1cc(CN2C(=O)N(Cc3cccc(C(=O)Nc4ccccn4)c3)[C@H](Cc3ccccc3)[C@H](O)[C@@H](O)[C@H]2Cc2ccccc2)cc(OC)c1 | 5.2 | 0.86 | 129 | 

Reference: ChEMBL document CHEMBL1130259, “Nonsymmetrically substituted cyclic urea HIV protease inhibitors” (J Med Chem, 1997)
